The results in this text go back to ChEMBL document CHEMBL1817562, “Docking and SAR studies of D- and L-isofagomine isomers as human β-glucocerebrosidase inhibitors” (Bioorg Med Chem, 2011).

Assay [1] is filed under the species Rattus norvegicus. Description: Inhibition of rat intestinal cellobiase assessed as production of p-nitrophenol at 1000 uM by spectrophotometry.
Assay [2] concerns Coffea. Description: Inhibition of coffee beans alpha-galactosidase assessed as production of p-nitrophenol at 1000 uM by spectrophotometry. An outline of the steps:
(§1)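 p-Nitrophenyl glycoside matched to each enzyme, 2 mM, with enzyme at that enzyme's optimum pH: Penicillium decumbens α-L-rhamnosidase pH 4.0, bovine liver β-galactosidase pH 6.8, coffee bean α-galactosidase pH 6.5, jack bean α-mannosidase pH 4.5, snail β-mannosidase pH 4.5. Stopped with 400 mM Na2CO3; released p-nitrophenol read at 400 nm.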

In assay [3] the test system is Canavalia ensiformis. Description: Inhibition of jack beans alpha-mannosidase assessed as production of p-nitrophenol at 1000 uM by spectrophotometry. Summed up:
as §1

For assay [4], the system named is Helix pomatia. Description: Inhibition of snail beta-mannosidase assessed as production of p-nitrophenol at 1000 uM by spectrophotometry. Summed up: as §1
Assay [5] concerns Penicillium decumbens. Description: Inhibition of Penicillium decumbens alpha-L-rhamnosidase assessed as production of p-nitrophenol at 1000 uM by spectrophotometry. Summed up: as §1
Assay [6] can be described thus: Inhibition of rat intestinal maltase assessed as production of D-glucose using maltose as substrate after 10 to 30 mins by spectrophotometry. An outline of the steps:
(§2)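 Enzymes were rice α-glucosidase at pH 5.0 and rat small-intestine brush border membranes (Kessler method) at pH 5.8. Each reaction contained 25 mM maltose and enzyme and was incubated 10–30 min at 37 °C. Reactions were stopped by heating at 100 °C for 3 min, then centrifuged. Released D-glucose was measured with a glucose test reagent by absorbance at 505 nm.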

In assay [7] the target is T1, Sucrase-isomaltase, intestinal (Rattus norvegicus, UniProt P23739). Description: Inhibition of rat intestinal isomaltase assessed as production of p-nitrophenol at by spectrophotometry.
Assay [8] in a line: Inhibition of rice alpha-glucosidase assessed as production of D-glucose using maltose as substrate after 10 to 30 mins by spectrophotometry. Details: species or system Oryza sativa. An outline of the steps:
as §2

The test system of assay [9] is Prunus dulcis. The following applies: 1000 uM.
Assay [10] deals with T2, Tissue alpha-L-fucosidase (Bos taurus) (UniProt Q2KIM0).
T2 sequence (whole entry): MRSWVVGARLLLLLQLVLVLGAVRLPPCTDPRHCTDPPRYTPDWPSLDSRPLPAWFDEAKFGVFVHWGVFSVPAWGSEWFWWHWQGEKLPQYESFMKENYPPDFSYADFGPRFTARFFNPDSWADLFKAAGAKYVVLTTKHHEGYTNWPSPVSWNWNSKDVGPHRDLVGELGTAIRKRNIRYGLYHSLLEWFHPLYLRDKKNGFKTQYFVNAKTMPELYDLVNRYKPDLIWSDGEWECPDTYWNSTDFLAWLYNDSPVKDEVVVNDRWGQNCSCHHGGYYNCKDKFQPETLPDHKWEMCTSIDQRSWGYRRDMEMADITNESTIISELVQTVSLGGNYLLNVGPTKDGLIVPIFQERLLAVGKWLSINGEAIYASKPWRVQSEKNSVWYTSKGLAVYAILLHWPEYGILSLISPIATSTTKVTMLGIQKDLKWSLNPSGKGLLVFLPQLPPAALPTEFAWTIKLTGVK
As to conditions: 1000 uM.

Assay [11] deals with Lactase/phlorizin hydrolase (Rattus norvegicus) (UniProt Q02401). As to conditions: 1000 uM.
Assay [12] has as its target T1, Sucrase-isomaltase, intestinal. Description: Inhibition of rat intestinal sucrase assessed as release of D-glucose at by spectrophotometry.
Assay [13] concerns the target Lactase/phlorizin hydrolase (Rattus norvegicus, UniProt Q02401). Description: Inhibition of rat intestinal lactase assessed as production of p-nitrophenol by spectrophotometry.
Assay [14] can be described thus: Inhibition of rat intestinal cellobiase assessed as production of p-nitrophenol by spectrophotometry.
Assay [15] deals with T3, Beta-galactosidase (Bos taurus, UniProt Q58D55).
T3 sequence (Q58D55 whole entry): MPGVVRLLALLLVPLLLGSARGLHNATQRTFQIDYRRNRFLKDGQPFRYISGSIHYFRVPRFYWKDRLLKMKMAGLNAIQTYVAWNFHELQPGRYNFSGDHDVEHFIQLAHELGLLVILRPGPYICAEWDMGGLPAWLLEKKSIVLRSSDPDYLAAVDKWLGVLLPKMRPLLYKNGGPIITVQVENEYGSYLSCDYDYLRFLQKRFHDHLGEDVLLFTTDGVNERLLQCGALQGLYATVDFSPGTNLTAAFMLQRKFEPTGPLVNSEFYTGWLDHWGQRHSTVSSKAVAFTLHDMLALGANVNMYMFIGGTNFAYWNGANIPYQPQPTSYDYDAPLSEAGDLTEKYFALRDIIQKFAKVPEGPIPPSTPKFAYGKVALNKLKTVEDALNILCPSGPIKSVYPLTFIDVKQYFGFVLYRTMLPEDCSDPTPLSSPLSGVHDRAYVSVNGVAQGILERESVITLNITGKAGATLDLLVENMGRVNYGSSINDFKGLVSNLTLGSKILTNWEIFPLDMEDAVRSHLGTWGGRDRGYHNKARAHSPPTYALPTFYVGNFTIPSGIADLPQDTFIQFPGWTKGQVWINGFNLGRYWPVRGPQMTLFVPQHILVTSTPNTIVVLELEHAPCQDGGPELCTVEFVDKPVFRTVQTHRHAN
Description: Inhibition of bovine liver beta-galactosidase assessed as production of p-nitrophenol by spectrophotometry.

The test system of assay [16] is Oryza sativa. The following applies: 1000 uM.
Assay [17] in a line: Inhibition of almond beta-glucosidase assessed as production of p-nitrophenol using p-nitrophenyl glycoside as substrate by spectrophotometry.
The target of assay [18] is T4, Tissue alpha-L-fucosidase (Bos taurus, UniProt Q2KIM0).
T4 sequence (Q2KIM0 whole entry): T2 sequence (whole entry)
Description: Inhibition of bovine epididymis alpha-L-fucosidase assessed as production of p-nitrophenol by spectrophotometry. An outline of the steps: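 Commercial enzymes were assayed at their own optimum pH: bovine epididymis α-L-fucosidase pH 5.5, bovine liver β-galactosidase pH 6.8, coffee bean α-galactosidase pH 6.5. Reactions contained 2 mM of the matching p-nitrophenyl glycoside plus enzyme. They were stopped with 400 mM Na2CO3, and released p-nitrophenol was read at 400 nm.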

The target of assay [19] is Sucrase-isomaltase, intestinal (Rattus norvegicus) (UniProt P23739). The following applies: 1000 uM.
The target in assay [20] is T5, Lysosomal acid glucosylceramidase (Homo sapiens) (UniProt P04062).
T5 sequence (whole entry): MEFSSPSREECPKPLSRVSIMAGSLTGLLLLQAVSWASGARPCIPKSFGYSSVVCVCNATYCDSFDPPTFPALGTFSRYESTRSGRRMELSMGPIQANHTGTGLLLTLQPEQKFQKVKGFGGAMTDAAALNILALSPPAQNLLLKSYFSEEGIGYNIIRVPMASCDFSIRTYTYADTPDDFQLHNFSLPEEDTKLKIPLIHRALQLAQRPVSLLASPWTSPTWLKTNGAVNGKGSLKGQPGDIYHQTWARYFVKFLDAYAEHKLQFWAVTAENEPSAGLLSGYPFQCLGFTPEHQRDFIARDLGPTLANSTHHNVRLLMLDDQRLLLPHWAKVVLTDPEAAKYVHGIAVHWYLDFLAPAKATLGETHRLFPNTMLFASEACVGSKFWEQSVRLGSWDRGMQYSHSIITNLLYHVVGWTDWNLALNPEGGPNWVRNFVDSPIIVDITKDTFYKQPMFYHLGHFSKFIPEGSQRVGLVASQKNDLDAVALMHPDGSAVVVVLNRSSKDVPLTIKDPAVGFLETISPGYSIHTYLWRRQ
As to conditions: 1000 uM.

Assay [21] has as its target T6, Glucosylceramidase (Bos taurus) (UniProt Q2KHZ8).
T6 sequence (whole entry): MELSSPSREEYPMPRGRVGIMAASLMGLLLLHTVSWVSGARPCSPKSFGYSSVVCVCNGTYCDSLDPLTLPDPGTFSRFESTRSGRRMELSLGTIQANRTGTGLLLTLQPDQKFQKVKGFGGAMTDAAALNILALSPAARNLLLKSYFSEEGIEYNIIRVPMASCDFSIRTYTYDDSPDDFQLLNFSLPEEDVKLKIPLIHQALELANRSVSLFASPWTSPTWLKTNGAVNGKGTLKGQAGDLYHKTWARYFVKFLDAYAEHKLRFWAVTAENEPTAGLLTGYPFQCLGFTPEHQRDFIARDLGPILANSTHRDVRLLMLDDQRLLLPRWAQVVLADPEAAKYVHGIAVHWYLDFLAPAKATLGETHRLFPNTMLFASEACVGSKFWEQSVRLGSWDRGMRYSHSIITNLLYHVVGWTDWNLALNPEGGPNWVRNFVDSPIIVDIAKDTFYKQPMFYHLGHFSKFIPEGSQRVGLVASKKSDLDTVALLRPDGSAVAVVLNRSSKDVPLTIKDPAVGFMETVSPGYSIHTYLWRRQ
Description: Inhibition of bovine liver beta-glucosidase assessed as production of p-nitrophenol using p-nitrophenyl glycoside as substrate at 1000 uM by spectrophotometry.

The nature of assay [22]: Inhibition of rice alpha-glucosidase. Details: species or system Oryza sativa. An outline of the steps:
as §2

Assay [23] in a line: Inhibition of rat intestinal maltase. Summed up:
as §2

For orientation: inhibition means the drop in the measured response relative to a control, in per cent. A word on the IC50: it is the concentration needed to halve the response being measured. By Ki is commonly meant the equilibrium dissociation constant of an inhibitor or competing ligand from its target. Lower therefore signals tighter binding.

T1 sequence (P23739 1-1013 limits assumed): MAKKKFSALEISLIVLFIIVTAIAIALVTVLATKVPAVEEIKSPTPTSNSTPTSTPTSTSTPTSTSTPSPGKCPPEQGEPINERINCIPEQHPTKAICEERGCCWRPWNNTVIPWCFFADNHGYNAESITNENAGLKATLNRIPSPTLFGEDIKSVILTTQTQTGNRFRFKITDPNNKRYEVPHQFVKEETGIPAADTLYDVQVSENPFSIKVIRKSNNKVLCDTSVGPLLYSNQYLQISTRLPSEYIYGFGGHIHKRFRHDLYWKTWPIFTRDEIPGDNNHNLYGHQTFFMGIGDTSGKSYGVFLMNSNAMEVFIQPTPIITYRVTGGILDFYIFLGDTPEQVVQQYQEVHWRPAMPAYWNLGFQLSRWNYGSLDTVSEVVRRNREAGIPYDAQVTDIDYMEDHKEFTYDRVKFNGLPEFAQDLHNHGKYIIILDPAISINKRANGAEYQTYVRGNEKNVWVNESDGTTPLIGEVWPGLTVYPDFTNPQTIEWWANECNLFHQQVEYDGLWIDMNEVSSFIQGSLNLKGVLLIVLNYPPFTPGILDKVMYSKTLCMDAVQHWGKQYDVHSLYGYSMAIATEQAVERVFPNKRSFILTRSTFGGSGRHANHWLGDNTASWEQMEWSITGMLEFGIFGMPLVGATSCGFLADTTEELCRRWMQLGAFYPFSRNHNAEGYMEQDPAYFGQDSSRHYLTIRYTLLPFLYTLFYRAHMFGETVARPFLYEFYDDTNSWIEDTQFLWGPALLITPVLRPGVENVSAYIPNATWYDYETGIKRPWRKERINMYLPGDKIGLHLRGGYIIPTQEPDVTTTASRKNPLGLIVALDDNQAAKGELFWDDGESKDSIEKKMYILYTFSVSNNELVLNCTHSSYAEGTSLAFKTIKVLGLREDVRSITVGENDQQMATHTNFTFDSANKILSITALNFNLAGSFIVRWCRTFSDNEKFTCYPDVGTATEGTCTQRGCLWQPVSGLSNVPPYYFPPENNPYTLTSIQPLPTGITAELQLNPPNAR
T1 sequence (P23739 1014-1841 limits assumed): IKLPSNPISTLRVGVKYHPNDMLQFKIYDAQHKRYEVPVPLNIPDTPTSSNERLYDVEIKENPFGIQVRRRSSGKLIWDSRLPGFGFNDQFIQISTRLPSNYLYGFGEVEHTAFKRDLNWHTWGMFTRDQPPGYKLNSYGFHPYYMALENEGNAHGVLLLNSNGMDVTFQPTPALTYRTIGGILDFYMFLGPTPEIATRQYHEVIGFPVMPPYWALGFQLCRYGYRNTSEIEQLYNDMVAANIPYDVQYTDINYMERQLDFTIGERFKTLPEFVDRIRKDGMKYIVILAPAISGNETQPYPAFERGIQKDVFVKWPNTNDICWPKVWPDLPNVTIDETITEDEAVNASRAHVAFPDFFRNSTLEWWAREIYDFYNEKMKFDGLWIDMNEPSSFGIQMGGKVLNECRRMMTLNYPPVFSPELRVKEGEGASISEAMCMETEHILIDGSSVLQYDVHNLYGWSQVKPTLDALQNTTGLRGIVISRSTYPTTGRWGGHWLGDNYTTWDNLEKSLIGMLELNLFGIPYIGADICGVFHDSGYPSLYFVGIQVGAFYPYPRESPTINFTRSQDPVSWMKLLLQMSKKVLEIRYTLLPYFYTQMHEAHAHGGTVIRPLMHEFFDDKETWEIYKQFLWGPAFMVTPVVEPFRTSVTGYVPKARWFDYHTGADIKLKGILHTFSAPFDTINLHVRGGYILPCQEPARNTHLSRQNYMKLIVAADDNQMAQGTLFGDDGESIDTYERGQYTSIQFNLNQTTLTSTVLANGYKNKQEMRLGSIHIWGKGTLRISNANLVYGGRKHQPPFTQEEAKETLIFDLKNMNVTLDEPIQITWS
Lactase/phlorizin hydrolase, sequence (Q02401 868-1928 limits assumed): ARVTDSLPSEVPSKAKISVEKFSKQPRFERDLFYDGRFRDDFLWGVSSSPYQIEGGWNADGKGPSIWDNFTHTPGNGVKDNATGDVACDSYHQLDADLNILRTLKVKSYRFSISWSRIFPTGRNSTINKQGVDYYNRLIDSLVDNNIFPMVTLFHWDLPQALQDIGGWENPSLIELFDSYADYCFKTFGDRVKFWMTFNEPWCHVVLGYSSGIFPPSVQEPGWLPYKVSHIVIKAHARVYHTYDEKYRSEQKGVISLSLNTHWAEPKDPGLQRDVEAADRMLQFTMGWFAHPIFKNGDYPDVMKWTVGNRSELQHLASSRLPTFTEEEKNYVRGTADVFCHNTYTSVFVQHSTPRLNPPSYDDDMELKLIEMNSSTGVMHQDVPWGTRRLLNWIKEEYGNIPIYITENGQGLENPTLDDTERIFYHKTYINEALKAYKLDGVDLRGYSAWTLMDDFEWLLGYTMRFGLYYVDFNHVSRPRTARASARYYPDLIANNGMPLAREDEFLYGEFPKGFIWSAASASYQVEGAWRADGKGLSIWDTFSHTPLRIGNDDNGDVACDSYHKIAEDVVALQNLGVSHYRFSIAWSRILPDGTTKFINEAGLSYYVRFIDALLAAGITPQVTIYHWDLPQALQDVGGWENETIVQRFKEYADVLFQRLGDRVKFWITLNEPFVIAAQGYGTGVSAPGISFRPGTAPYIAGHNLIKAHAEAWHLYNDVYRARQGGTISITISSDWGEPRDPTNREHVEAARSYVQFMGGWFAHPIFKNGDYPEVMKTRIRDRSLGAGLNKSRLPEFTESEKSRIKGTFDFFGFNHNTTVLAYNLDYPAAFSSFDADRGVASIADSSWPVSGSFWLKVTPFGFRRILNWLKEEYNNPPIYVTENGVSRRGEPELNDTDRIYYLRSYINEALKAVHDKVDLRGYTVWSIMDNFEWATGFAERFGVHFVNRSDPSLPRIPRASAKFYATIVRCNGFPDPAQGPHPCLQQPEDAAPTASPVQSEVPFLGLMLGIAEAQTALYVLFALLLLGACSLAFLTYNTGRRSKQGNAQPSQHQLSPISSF
Lactase/phlorizin hydrolase (Rattus norvegicus), sequence (Q02401 868-1928 limits assumed): as above
Sucrase-isomaltase, intestinal (Rattus norvegicus), sequence (P23739 1-1013 limits assumed): as the sequence (P23739 1-1013 limits assumed) above
Sucrase-isomaltase, intestinal (Rattus norvegicus), sequence (P23739 1014-1841 limits assumed): as the sequence (P23739 1014-1841 limits assumed) above

As for `OC[C@H]1NCC[C@@H](O)[C@@H]1O` [FAGOMINE], the inhibition in [1], in [2], in [3], in [4], in [5] and in assay [9] was less than 50% in each case. Also, the inhibition in [10] and in [11] was less than 50% in each case. In addition, the IC50 in assay [6] is 113 µM; in [7], 37 µM; in [8] it was 320 µM; in [12] it was 34 µM.
For `OC[C@H]1CNC[C@@H](O)[C@@H]1O` [AFEGOSTAT], the inhibition in assay [2], in assay [3], in assay [4], in [5], in assay [16] and in [10] was less than 50% throughout. The IC50 turned out to be 0.12 µM in assay [13]; 653 µM in assay [6]; 290 µM in [7]; 0.3 µM in [14]; 3.6 µM in assay [15]; 531 µM in assay [12]. The IC50 in [17] turned out to be 0.98 µM.
Regarding `OC[C@@H]1NCC[C@@H](O)[C@H]1O`, the inhibition in [2], in assay [3], in [4], in [5], in [19] and in assay [9] was less than 50% in each case. Further, the inhibition in assay [20] and in assay [21] was less than 50% each time. The IC50 in assay [13] turned out to be 122 µM; in assay [6], 357 µM; in assay [14], 809 µM; in assay [8] it was 188 µM; in assay [18] it was 260 µM; in [12], 225 µM.
With `OCC1(O)CNC[C@H]1O` (single isomer, unassigned), the inhibition constant (Ki) in [22] is 4 µM; in assay [23], 6 µM.
